From ChEMBL document CHEMBL4402562, “Discovery of Novel Peptidomimetic Boronate ClpP Inhibitors with Noncanonical Enzyme Mechanism as Potent Virulence Blockers in Vitro and in Vivo” (J Med Chem, 2020) come the findings set out here.

What is called IC50 is the concentration needed to halve the response being measured. What is called Kd is a measure of binding affinity in units of concentration. For orientation: ΔTm means the shift of the melting midpoint relative to a reference.

Active and inactive are the calls of the source. No cut-off for these calls is given here. Where a SMILES comes first, the peptide text is derived from it. The star is where a group is joined. Cbz = O=C(OCc1ccccc1)*; CH2Cl = ClC*

Assay [1] addresses ATP-dependent Clp protease proteolytic subunit (Escherichia coli (strain K12), UniProt P0A6G7). The experiment in a line: Inhibition of Escherichia coli ClpP.
A short description of assay [2]: Inhibition of human ClpP (57 to 277 residues) expressed in Escherichia coli […] pre-incubated for 10 mins before Ac-WLA-AMC addition and measured after 1 hr by fluorescence based assay relative to control. In a few lines:
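hClpP (3.5 μM monomer) in 25 mM Tris-HCl pH 8.0, 100 mM KCl. Preincubated 10 min at RT with inhibitor, two-fold dilutions over 8 steps from 100 μM. Then 100 μM Ac-WLA-AMC, 380/440 nm for 1 h at 37 °C, slopes normalized to DMSO. Thrice, triplicate wells.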

The target of assay [3] is T1, ATP-dependent Clp protease proteolytic subunit (Staphylococcus aureus (strain NCTC 8325), UniProt Q2G036).
T1 sequence (Q2G036 whole entry): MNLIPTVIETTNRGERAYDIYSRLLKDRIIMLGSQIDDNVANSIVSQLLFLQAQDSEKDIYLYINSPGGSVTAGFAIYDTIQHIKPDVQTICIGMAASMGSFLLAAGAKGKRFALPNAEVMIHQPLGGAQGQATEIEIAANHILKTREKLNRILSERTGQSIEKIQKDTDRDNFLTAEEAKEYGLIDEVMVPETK
Briefly: Binding affinity to N-terminal His6-sumo-tagged full length Staphylococcus aureus ClpP expressed in Escherichia coli […] by ITC analysis. In a few lines: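 ITC at 500 rpm stirring after 150 s equilibration. A discarded 1 μL first injection, then 19 injections of 2 μL over 5 s each, 2–3 min apart, into 200 μL sample cell. Reference power 7 μcal/s, high gain, 5-s filter, baseline-corrected fit.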
(In ITC the heat of successive injections is recorded.)

Assay [4] in a line: Inhibition of AlgW (unknown origin) up to 100 uM pre-incubated for 10 mins before Abz-T-V-A-W-pNA addition and measured after 1 hr by fluorescence based assay.
The target of assay [5] is T2, ATP-dependent Clp protease proteolytic subunit (Staphylococcus aureus (strain NCTC 8325)) (UniProt Q2G036).
T2 sequence (whole entry): T1 sequence (Q2G036 whole entry)
Briefly: Inhibition of N-terminal His6-sumo-tagged full length Staphylococcus aureus ClpP expressed in Escherichia coli […] at 3 uM pre-incubated for 10 mins before 200 uM to 1 mM Suc-LY-AMC addition and measured after 1 hr by fluorescence based assay relative to control. In a few lines:
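SaClpP (1 μM) in 100 mM Hepes pH 7.0, 100 mM NaCl preincubated 10 min at RT with 3 μM inhibitor. Suc-LY-AMC at 200 μM or 1 mM, fluorescence at 380/440 nm for 1 h at 37 °C. Slope relative to DMSO; three independent replicates.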

The nature of assay [6]: Inhibition of Pseudomonas aeruginosa ClpP1 expressed in Escherichia coli […] pre-incubated for 10 mins before Suc-LY- AMC addition and measured after 1 hr by fluorescence based assay relative to control. In a few lines: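 PaClpP1 (0.5 μM monomer) in 25 mM Tris-Cl pH 7.5, 150 mM NaCl. Preincubated 10 min at RT with inhibitor, two-fold dilutions over 8 steps from 50 μM. Then 50 μM Suc-LY-AMC, 380/440 nm for 1 h at 37 °C, slopes normalized to DMSO. Thrice, triplicate wells.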

The subject of assay [7] is Staphylococcus aureus. The experiment in a line: Inhibition of Staphylococcus aureus ClpXP expressed in Escherichia coli […] at 1 to 100 uM using FITC-casein substrate in presence of ATP-regenerating system incubated for 50 mins by fluorescence based assay. In a few lines:
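3.6 μM SaClpP with 3 μM SaClpX in 25 mM Hepes pH 7.5, 20 mM MgCl2, 30 mM KCl, 0.03% Tween 20, 10% glycerol, 2 mM DTT. ATP regeneration: 4 mM ATP, 20 U/mL creatine kinase, 16 mM creatine phosphate. FITC-casein 0.048 mg/mL, 494/521 nm for 50 min; slope 300–1200 s vs DMSO. Thrice, triplicate wells.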

In assay [8] the target is T2, ATP-dependent Clp protease proteolytic subunit (Staphylococcus aureus (strain NCTC 8325)). Briefly: Inhibition of N-terminal His6-sumo-tagged full length Staphylococcus aureus ClpP expressed in Escherichia coli […] assessed as enzyme activity recovery level at 20-fold molar excess pre-incubated for 10 mins before Suc-LY-AMC addition and measured after 1 hr followed by dialysis up to 72 hrs by fluorescence based assay relative to control. Further details: scale not given: the % may be the effect or the level left. In a few lines: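 ClpP (1 μM, 100 mM Hepes pH 7.0, 100 mM NaCl) incubated 1 h at RT with 20-fold molar excess inhibitor or DMSO. Dialyzed at 4 °C, buffer changed after 6 h and then every 24 h. Aliquots assayed for peptidase activity with Suc-LY-AMC. Thrice, single sample.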

For assay [9], the target named is Coagulation factor X (Homo sapiens) (UniProt P00742). The experiment in a line: Inhibition of human F10a up to 100 uM pre-incubated for 10 mins before Pefachrome Fxa addition and measured after […] based assay.
Sequence of Coagulation factor X (Homo sapiens) (P00742 41-179 limits assumed): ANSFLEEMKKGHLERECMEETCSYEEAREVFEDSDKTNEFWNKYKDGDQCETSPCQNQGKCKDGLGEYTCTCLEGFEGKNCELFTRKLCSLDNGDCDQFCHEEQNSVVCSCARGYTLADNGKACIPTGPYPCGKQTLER
Sequence of Coagulation factor X (Homo sapiens) (P00742 235-488 limits assumed): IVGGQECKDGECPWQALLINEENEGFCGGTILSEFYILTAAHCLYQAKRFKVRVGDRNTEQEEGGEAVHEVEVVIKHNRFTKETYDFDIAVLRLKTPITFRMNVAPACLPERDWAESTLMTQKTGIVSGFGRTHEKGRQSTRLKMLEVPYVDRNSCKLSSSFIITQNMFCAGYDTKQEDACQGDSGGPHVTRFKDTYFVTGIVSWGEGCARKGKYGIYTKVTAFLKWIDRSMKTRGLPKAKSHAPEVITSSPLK
Assay [10] concerns the target T2, ATP-dependent Clp protease proteolytic subunit (Staphylococcus aureus (strain NCTC 8325)). Briefly: Binding affinity to N-terminal His6-sumo-tagged full length Staphylococcus aureus ClpP expressed in Escherichia coli […] assessed as change in melting temperature at 100 uM by differential scanning calorimetry analysis. In a few lines:
(§1)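 DSC: SaClpP at 0.5 mg/mL (25 μM) incubated at RT with 100 μM inhibitor in assay buffer. Scanned at 1 °C/min over 30–90 °C, with a buffer-buffer scan subtracted. Tm taken as the thermogram peak maximum. Run once, single sample.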

For assay [11] the target is unchanged. The experiment in a line: Binding affinity to N-terminal His6-sumo-tagged full length Staphylococcus aureus ClpP expressed in Escherichia coli […] assessed as melting temperature at 100 uM by differential scanning calorimetry analysis (reference value: 50.8 degC). In a few lines:
as §1
For orientation: Differential scanning calorimetry records heat flow against a reference as temperature is scanned.

Assay [12] has as its target 20S proteasome (Homo sapiens) (UniProt P49721+P20618+P28074+P28062+P28065+P28072+P25786+P25787+P25788+P25789+P28066+P60900+O14818+Q8TAA3+P40306+A5LHX3+P49720+P28070+Q99436). Briefly: Inhibition of 20S proteasome (unknown origin) pre-incubated before Suc-LLVY-AM addition and measured after 1 hr by fluorescence based assay. Type of assay: protein-complex assay.
Assay [13] deals with T1, ATP-dependent Clp protease proteolytic subunit. Briefly: Binding affinity to N-terminal His6-sumo-tagged full length Staphylococcus aureus ClpP expressed in Escherichia coli […] assessed as shifting of melting peak of SaClpP by differential scanning calorimetry analysis. In a few lines:
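DSC: 0.5 mg/mL (25 µM) SaClpP with 100 µM compound or two-fold dilution series, RT; scanned 30-90 °C at 1 °C/min, buffer-buffer scan subtracted; Tm from thermogram peak maximum; single run.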

In assay [14] the test system is Staphylococcus aureus. The experiment in a line: Antivirulence activity against methicillin-resistant Staphylococcus aureus ATCC 33591 infected in BALB/c mouse model of skin abscess assessed as reduction in kidney histopathological changes at 3 mg/kg injected into shaved area of skin once daily for 4 days measured after 12 hrs post last dose by hematoxylin and eosin staining based optical microscopy. It counts as functional, organism-based. In a few lines:
(§2)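 Same MRSA ATCC 33591 skin-abscess model in female BALB/c mice (n=5/group), 40 µL compound at 1.5 or 3 mg/kg injected into the infected shaved skin once daily for 4 days. On day 4 infected skin and heart, liver, spleen, lung, kidney fixed in 4% paraformaldehyde, embedded, sectioned, H&E stained and examined by microscopy; PBS-treated uninfected and vehicle controls.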

The test system of assay [15] is Staphylococcus aureus. The experiment in a line: Antivirulence activity against methicillin-resistant Staphylococcus aureus ATCC 33591 infected in BALB/c mouse model of skin abscess assessed as reduction in skin inflammation at 3 mg/kg injected into shaved area of skin once daily for 4 days measured after 12 hrs post last dose by hematoxylin and eosin staining based optical microscopy. Type of assay: functional, organism-based. In a few lines: as §2

For assay [16], the system named is Staphylococcus aureus. The experiment in a line: Antivirulence activity against methicillin-resistant Staphylococcus aureus ATCC 33591 infected in BALB/c mouse model of skin abscess assessed as reduction in heart histopathological changes at 3 mg/kg injected into shaved area of skin once daily for 4 days measured after 12 hrs post last dose by hematoxylin and eosin staining based optical microscopy. Type of assay: functional, organism-based. In a few lines:
as §2

The subject of assay [17] is Staphylococcus aureus. Briefly: Antivirulence activity against methicillin-resistant Staphylococcus aureus ATCC 33591 infected in BALB/c mouse model of skin abscess assessed as reduction in severe alveolar destruction at 3 mg/kg injected into shaved area of skin once daily for 4 days measured after 12 hrs post last dose by hematoxylin and eosin staining based optical microscopy. It counts as functional, organism-based. In a few lines: as §2

Assay [18] deals with Staphylococcus aureus. The experiment in a line: Antivirulence activity against methicillin-resistant Staphylococcus aureus ATCC 33591 infected in BALB/c mouse model of skin abscess assessed as reduction in interstitium thickening at 3 mg/kg injected into shaved area of skin once daily for 4 days measured after 12 hrs post last dose by hematoxylin and eosin staining based optical microscopy. Type of assay: functional, organism-based. In a few lines: as §2

The subject of assay [19] is Staphylococcus aureus. The experiment in a line: Antivirulence activity against methicillin-resistant Staphylococcus aureus ATCC 33591 infected in BALB/c mouse model of skin abscess assessed as reduction in spleen histopathological changes at 3 mg/kg injected into shaved area of skin once daily for 4 days measured after 12 hrs post last dose by hematoxylin and eosin staining based optical microscopy. Type of assay: functional, organism-based. In a few lines:
as §2

The test system of assay [20] is Staphylococcus aureus. The experiment in a line: Antivirulence activity against methicillin-resistant Staphylococcus aureus ATCC 33591 infected in BALB/c mouse model of skin abscess assessed as reduction in liver histopathological changes at 3 mg/kg injected into shaved area of skin once daily for 4 days measured after 12 hrs post last dose by hematoxylin and eosin staining based optical microscopy. It counts as functional, organism-based. In a few lines: as §2

The test system of assay [21] is Staphylococcus aureus. Briefly: Antivirulence activity against methicillin-resistant Staphylococcus aureus ATCC 33591 infected in BALB/c mouse model of skin abscess assessed as preservation of skin integrity at 3 mg/kg injected into shaved area of skin once daily for 4 days measured after 12 hrs post last dose by hematoxylin and eosin staining based optical microscopy. Type of assay: functional, organism-based. In a few lines:
as §2

Sequence of ATP-dependent Clp protease proteolytic subunit (Escherichia coli (strain K12), UniProt P0A6G7) (P0A6G7 whole entry, the tested form may be a part): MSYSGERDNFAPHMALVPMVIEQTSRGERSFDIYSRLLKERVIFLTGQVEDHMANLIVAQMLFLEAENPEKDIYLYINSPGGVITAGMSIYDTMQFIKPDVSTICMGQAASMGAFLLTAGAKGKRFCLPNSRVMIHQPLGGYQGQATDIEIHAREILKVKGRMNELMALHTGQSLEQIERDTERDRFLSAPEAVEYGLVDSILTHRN

Regarding `CC(C)C[C@H](NC(=O)OCc1ccccc1)C(=O)N[C@@H](Cc1ccc(O)cc1)C(=O)CCl` (Cbz-Leu-Tyr-CH2Cl), inhibition in [1] was half-maximal at 14.4 µM (IC50).

Regarding `CC(C)C[C@H](NC(=O)CNC(=O)c1cc(Cl)ccc1Cl)B1OC(=O)CC(CC(=O)O)(C(=O)O)O1` (stereo partly specified), the IC50 in assay [2] and in [6] was 3 to 25 µM throughout. In [3], this compound displayed a Kd of 7.3 µM. Further, the inhibition entry (in [4]; with Staphylococcus aureus [7]; in [9]) was “inactive” each time. Besides, the inhibition result in [5] and in assay [12] was “Active” throughout. Further, the Activity in assay [8] came to 100%. The ΔTm in assay [10] fell in the range of 29.5 to 42.2 °C. In addition, the Tm in assay [11] worked out at 66.5 °C. In addition, in assay [13], the EC50 stood at 19.9 µM.

As for `CN[C@H](CC(C)C)C(=O)N[C@H]1C(=O)N[C@@H](CC(N)=O)C(=O)N[C@H]2C(=O)N[C@H]3C(=O)N[C@H](C(=O)N[C@H](C(=O)O)c4cc(O)cc(O)c4-c4cc3ccc4O)[C@H](O)c3ccc(c(Cl)c3)Oc3cc2cc(c3O[C@@H]2O[C@H](CO)[C@@H](O)[C@H](O)[C@H]2O[C@H]2C[C@](C)(N)[C@H](O)[C@H](C)O2)Oc2ccc(cc2Cl)[C@H]1O`, the result in the assay on Staphylococcus aureus [14], in the assay on Staphylococcus aureus [15], in the assay on Staphylococcus aureus [16], with Staphylococcus aureus [17], with Staphylococcus aureus [18] and in the assay on Staphylococcus aureus [19] was Active. Besides, the outcome in the assay with Staphylococcus aureus [20] and with Staphylococcus aureus [21] was Active.
